The record followed here is ChEMBL document CHEMBL2203116, “Synthesis and evaluation of novel carbon-11 labeled oxopurine analogues for positron emission tomography imaging of translocator protein (18 kDa) in peripheral organs” (J Med Chem, 2011).

Molecules are shown by their SMILES.

Data set [1] concerns Lung. The data set can be described thus: Drug uptake in Sprague-Dawley rat lung at 0.13 nmol, iv pretreated with unlabeled (R)-PK11195 by PET scanning. The format is ADME, organism-based. Conditions: in vivo; call rule not given here. In outline:
(§1)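 Male Sprague-Dawley rats (6–8 weeks old), isoflurane-anesthetized, prone. ROIs on lung, heart, kidney, liver, small intestine and cardiac blood pool. Uptake decay-corrected to injection time and expressed as SUV (body-weight normalized). n = 4, mean ± SD.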

Data set [2] deals with Heart. The data set can be described thus: Drug uptake in Sprague-Dawley rat heart at 0.13 nmol, iv pretreated with unlabeled (R)-PK11195 by PET scanning. The class given is ADME, organism-based. Particulars: in vivo. Put shortly:
(§2)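 Isoflurane-anesthetized Sprague-Dawley rats underwent 30-min PET after iv [11C]radioligand, with unlabeled blocker given iv 1 min before tracer. Blockers were (R)-PK11195 at 3.0 mg/kg or AC-5216 at 1.0 mg/kg in 300 μL saline with 10% ethanol and 5% polysorbate 80. Regional uptake was decay-corrected SUV (n = 4).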

Data set [3] concerns Kidney. The data set can be described thus: Drug uptake in Sprague-Dawley rat kidney at 0.13 nmol, iv pretreated with unlabeled (R)-PK11195 by PET scanning. The class given is ADME, organism-based. Conditions: in vivo. Put shortly:
as §2

Data set [4] deals with Lung. Briefly: Drug uptake in Sprague-Dawley rat lung at 0.13 nmol, iv pretreated with unlabeled AC-5216 by PET scanning. The format is ADME, organism-based. Conditions: in vivo. In outline: as §1
The test system of data set [5] is Heart. Briefly: Drug uptake in Sprague-Dawley rat heart at 0.13 nmol, iv pretreated with unlabeled AC-5216 by PET scanning. The format is ADME, organism-based. Conditions: in vivo. Put shortly: as §2
Data set [6] has as its system Kidney. Briefly: Drug uptake in Sprague-Dawley rat kidney at 0.13 nmol, iv pretreated with unlabeled AC-5216 by PET scanning. The format is ADME, organism-based. Conditions: in vivo. Put shortly: as §1
Data set [7] relates to Liver. The data set can be described thus: Drug uptake in Sprague-Dawley rat liver at 0.13 nmol, iv pretreated with unlabeled (R)-PK11195 measured after 27.5 mins by PET scanning relative to control. The class given is ADME, organism-based. Particulars: in vivo. In outline:
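Male Sprague-Dawley rats, 6-8 weeks old, under isoflurane, prone. An unlabeled TSPO blocking ligand (3.0 mg/kg) was injected 1 min before the iv radioligand (16-18 MBq/200 μL). A liver ROI was decay-corrected and expressed as SUV normalized to injected activity and body weight. The 27.5-min value was compared with unblocked controls; n = 4.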

In data set [8] the test system is Liver. The data set can be described thus: Drug uptake in Sprague-Dawley rat liver at 0.13 nmol, iv pretreated with unlabeled AC-5216 measured after 27.5 mins by PET scanning relative to control. The class given is ADME, organism-based. Conditions: in vivo. Put shortly:
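Male Sprague-Dawley rats, 6-8 weeks, isoflurane-anesthetized. A blocking TSPO ligand (1.0 mg/kg, in 300 μL saline with 10% ethanol and 5% polysorbate 80) was injected 1 min before iv radioligand (16-18 MBq/200 μL). Liver ROI as decay-corrected SUV (injected activity, body weight), 27.5-min value versus controls; n = 4.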

The test system of data set [9] is Blood. Briefly: Drug uptake in Sprague-Dawley rat cardiac blood pool at 0.13 nmol, iv after 27.5 mins by PET scanning. The class given is ADME, organism-based. Conditions: in vivo. In outline: (§3)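 Isoflurane-anesthetized male Sprague-Dawley rats lay prone and received an iv bolus of [11C]radioligand in 200 μL. 3D list-mode emission scans ran 30 min from injection. Regions of interest were drawn on the organs and cardiac blood pool. Uptake was decay-corrected to injection time and expressed as SUV (normalized to injected radioactivity and body weight). Values are mean of n = 4.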

Data set [10] has as its system Liver. Briefly: Drug uptake in Sprague-Dawley rat liver at 0.13 nmol, iv after 27.5 mins by PET scanning. Conditions: in vivo. The class given is ADME, organism-based. In outline:
as §1

The subject of data set [11] is Lung. The data set can be described thus: Drug uptake in Sprague-Dawley rat lung at 0.13 nmol, iv up to 30 mins by PET scanning. The format is ADME, organism-based. Conditions: in vivo, 0.5 h. In outline:
as §1

The test system of data set [12] is Heart. The data set can be described thus: Drug uptake in Sprague-Dawley rat heart at 0.13 nmol, iv up to 30 mins by PET scanning. The class given is ADME, organism-based. Conditions: in vivo, 0.5 h. Put shortly: as §3
Data set [13] deals with Kidney. The data set can be described thus: Drug uptake in Sprague-Dawley rat kidney at 0.13 nmol, iv up to 30 mins by PET scanning. Conditions: in vivo, 0.5 h. The format is ADME, organism-based. In outline: as §1
Data set [14] deals with Liver. Briefly: Drug uptake in Sprague-Dawley rat liver at 0.13 nmol, iv up to 30 mins by PET scanning. The class given is ADME, organism-based. Particulars: in vivo, 0.5 h. Put shortly: as §1
For data set [15], the system named is Blood. The data set can be described thus: Drug uptake in Sprague-Dawley rat cardiac blood pool at 0.13 nmol, iv up to 30 mins by PET scanning. The format is ADME, organism-based. Conditions: in vivo, 0.5 h. Put shortly:
as §3

In a further data set the test system is Intestine. The data set can be described thus: Drug uptake in Sprague-Dawley rat small intestine at 0.13 nmol, iv up to 30 mins by PET scanning. The format is ADME, organism-based. Particulars: in vivo, 0.5 h. Put shortly: as §1
The test system of data set [16] is Lung. Briefly: Drug uptake in Sprague-Dawley rat lung at 0.13 nmol, iv after 2 mins by PET scanning. The format is ADME, organism-based. Particulars: in vivo. Put shortly:
as §1

Data set [17] concerns Heart. The data set can be described thus: Drug uptake in Sprague-Dawley rat heart at 0.13 nmol, iv after 2 mins by PET scanning. The class given is ADME, organism-based. Conditions: in vivo. In outline: as §3
The test system of data set [18] is Kidney. The data set can be described thus: Drug uptake in Sprague-Dawley rat kidney at 0.13 nmol, iv after 2 mins by PET scanning. Conditions: in vivo. The class given is ADME, organism-based. Put shortly:
as §3

The test system of data set [19] is Liver. The data set can be described thus: Drug uptake in Sprague-Dawley rat liver at 0.13 nmol, iv after 2 mins by PET scanning. Particulars: in vivo. The format is ADME, organism-based. Put shortly: as §1
The test system of data set [20] is Blood. Briefly: Drug uptake in Sprague-Dawley rat cardiac blood pool at 0.13 nmol, iv after 2 mins by PET scanning. The format is ADME, organism-based. Particulars: in vivo. In outline:
as §3

For data set [21], the system named is Lung. The data set can be described thus: Drug uptake in Sprague-Dawley rat lung at 0.13 nmol, iv after 27.5 mins by PET scanning. The format is ADME, organism-based. Conditions: in vivo. Put shortly: as §1
For data set [22], the system named is Heart. The data set can be described thus: Drug uptake in Sprague-Dawley rat heart at 0.13 nmol, iv after 27.5 mins by PET scanning. The class given is ADME, organism-based. Particulars: in vivo. In outline:
as §3

Data set [23] has as its system Kidney. The data set can be described thus: Drug uptake in Sprague-Dawley rat kidney at 0.13 nmol, iv after 27.5 mins by PET scanning. The class given is ADME, organism-based. Particulars: in vivo. Put shortly: as §3
The target of another data set is Translocator protein (Rattus norvegicus, UniProt P16257). The data set can be described thus: Displacement of [11C]-PK-11195 from TPSO in Sprague-Dawley rat brain homogenate after 30 mins by gamma counting. The format is tissue-based.
Translocator protein, sequence (P16257 whole entry, looked up): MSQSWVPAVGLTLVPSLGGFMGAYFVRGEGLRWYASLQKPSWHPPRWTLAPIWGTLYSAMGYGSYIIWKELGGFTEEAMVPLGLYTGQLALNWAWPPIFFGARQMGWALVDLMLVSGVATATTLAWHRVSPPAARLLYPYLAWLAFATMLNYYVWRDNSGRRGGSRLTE
Data set [24] in a line: Lipophilicity, log D of the compound in octanol-phosphate buffer at pH 7.4 by shake flask method. The format is physicochemical. In outline:
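Radioligand (~200000 cpm) shaken with n-octanol (3.0 g) and 0.1 M sodium phosphate buffer pH 7.4 (3.0 g). Vortexed 3 min at room temperature, centrifuged 3500 rpm for 5 min. Phases weighed and counted; organic layer repartitioned until consistent. LogD = log of the cpm/g octanol to cpm/g buffer ratio. Triplicate.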

For `CN(Cc1cccnc1)C(=O)Cn1c(=O)n([11CH3])c2cnc(-c3ccccc3)nc21`, the Drug uptake result in the data set with Lung [1], in the data set on Heart [2], in the data set with Kidney [3], in the data set with Lung [4], in the data set with Heart [5] and in the data set with Kidney [6] was “Not Active” each time. Also, the Drug uptake result with Lung [11], with Heart [12], with Kidney [13], in the data set on Liver [14], with Blood [15] and with Intestine was “Active” in each case. In addition, the “fold change (FC)” value in the data set on Liver [7] and with Liver [8] was 1.5 throughout. For the same molecule, the SUV in the data set with Blood [9] is 0.4; in the data set with Liver [10], 0.5; in the data set on Lung [16], 3.4; in the data set with Heart [17], 4.6; with Kidney [18] it was 3.3; in the data set on Liver [19] it was 1.6. The SUV turned out to be 3 in the data set on Blood [20], 0.5 in the data set with Lung [21], 0.9 with Heart [22] and 1 in the data set on Kidney [23].
For the molecule `CN(Cc1cccnc1)C(=O)Cn1c(=O)n(C)c2cnc(-c3ccccc3)nc21`, the Ki at Translocator protein was found to be 40 nM. The logD in data set [24] stood at 1.81.
On to `CC[C@@H](C)N(C)C(=O)c1cc2ccccc2c(-c2ccccc2Cl)n1` [(R)PK-11195], for which, in [24], the logD was determined as 3.74.
